# B2AR ag: activates human beta-2 adrenergic receptor causing internalization. P07550. Am2.2-beta2AR cells, FAP receptor internalization, flow cytometry. response, % (concentration not given with the values). 340,000 tested, 0.43% active;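 active means response above a set limit, near 3 SD of response in nonfluorescent compounds, cut at about 42% in these data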
# SENP1 inh: inhibitors of human SENP1 SUMO protease catalytic domain; Q9P0U3; recombinant SENP1 catalytic domain, CyPet-SUMO1-YPet FRET cleavage; inhibition, % at 10 µM; 360,000 tested, 0.21% active; AID 624204;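 active means inhibition at least 30% at 10 µM, raw YFP signal under a set limit, fluorescence ratio 0.5 to 1.5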
#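 Test system: hSENP1 catalytic domain, recombinant; Amount: 20 pM final SENP1 enzyme; Medium: Tris pH 8 buffer plus EDTA, NaCl, BME, BSA, NP40, catalase; Schedule: 50 min enzyme reaction, room temperature, light-protected; Technique: FRET fluorescence in CFP and YFP emission channels; Controls: no-enzyme wells low, DMSO-plus-enzyme wells high control.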
# GRK2 inh: blocks RNA aptamer binding to human GRK2; inhibition of aptamer binding, % at 10 µM; bead flow cytometry, FAM-aptamer displacement from GRK2; AID 488847; 330,000 tested, 0.59% active;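 active means inhibition of aptamer binding above 40%, roughly 3 SD of noise, on plates passing a quality check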;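 further: median bead fluorescence of bound FAM aptamer so fluorescent compounds give negative values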
# Target sequence (P25098 whole entry, looked up): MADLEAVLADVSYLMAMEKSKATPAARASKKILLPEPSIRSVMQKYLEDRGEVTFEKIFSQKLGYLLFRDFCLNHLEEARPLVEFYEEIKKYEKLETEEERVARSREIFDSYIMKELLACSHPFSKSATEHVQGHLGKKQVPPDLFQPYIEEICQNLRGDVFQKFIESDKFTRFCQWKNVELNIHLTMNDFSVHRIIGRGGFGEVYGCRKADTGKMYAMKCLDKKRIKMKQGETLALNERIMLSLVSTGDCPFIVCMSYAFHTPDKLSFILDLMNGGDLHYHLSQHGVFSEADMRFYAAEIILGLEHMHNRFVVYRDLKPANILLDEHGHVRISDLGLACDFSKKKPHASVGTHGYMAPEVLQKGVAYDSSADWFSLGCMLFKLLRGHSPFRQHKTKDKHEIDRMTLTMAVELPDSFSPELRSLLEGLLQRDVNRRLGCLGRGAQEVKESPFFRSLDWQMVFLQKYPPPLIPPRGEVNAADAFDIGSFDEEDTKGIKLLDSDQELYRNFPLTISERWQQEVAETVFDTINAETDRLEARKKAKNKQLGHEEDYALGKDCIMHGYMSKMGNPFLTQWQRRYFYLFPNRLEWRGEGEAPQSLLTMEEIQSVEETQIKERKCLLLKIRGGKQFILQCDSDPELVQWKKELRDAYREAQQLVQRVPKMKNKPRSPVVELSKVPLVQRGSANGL
# NadD inh: NadD (S. aureus) enzyme inhibition; AID 602399; 360,000 tested, 0.78% active; inhibition, % at 20 µM; purified NadD enzyme, colorimetric absorbance read-out; in the data active means inhibition above about 26%
# ABHD5-PLIN5 inh: blocks binding of human ABHD5 to perilipin-5 | Q00G26+Q8WTS1 | Split G. princeps luciferase complementation, luminescence, 4 h | inhibition, % at 4 µM | 360,000 tested, 0.78% active;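 active means inhibition above the mean inhibition across every tested compound plus 3 SD, cut at about 22% in these data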
# GRK2 CP1: human GRK2 inhibition confirmation, cherry pick 1; shares compounds with GRK2 inh; bead-bound GRK2, FAM-aptamer displacement, flow cytometry; aptamer displacement, % at 10 µM; 2,000 tested, 4% active; AID 504451;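 active means aptamer displacement above 40%, near three times the noise of non-fluorescent compounds, on plates passing quality checks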;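 further: negative values mostly reflect intrinsic compound fluorescence rather than true enhancement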
# Aptamer quench SP: aptamer fluorescence quenching in GRK2 counter-screen | shares compounds with GRK2 inh | Carboxyfluorescein RNA aptamer on beads, flow cytometry quenching; hits give low values | fluorescence response (% of DMSO), % at 10 µM | 2,000 tested, under 10 active | AID 504580;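 active means compounds that quench the bead-bound fluorescent RNA probe, cutting fluorescence to under half of the solvent control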;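 further: counterscreen run without GRK2 so only probe quenching by compound is measured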
# GRK2 confirm 2: human GRK2 inhibition confirmation, cherry pick 2; shares compounds with GRK2 inh; 360 tested, under 10 active; inhibition of aptamer binding, % at 10 µM; bead-bound GRK2, FAM-aptamer displacement, flow cytometry; AID 504782;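 active means inhibition of aptamer binding above 40%, about triple the noise seen with nonglowing compounds, on plates passing quality control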;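 further: negative values mostly come from compounds that fluoresce themselves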
# FAM quench SP: aptamer fluorescence quenching in GRK2 counter-screen; shares compounds with GRK2 inh; carboxyfluorescein RNA aptamer beads, flow cytometry quenching; hits give low values; fluorescence response vs DMSO, % at 10 µM; 360 tested, under 10 active; AID 588494;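 active means response vs DMSO under 50%, meaning signal dropped by over half, treated as fluorescence quencher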;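 further: labelled aptamer on streptavidin beads without GRK2 as a quench counter-screen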
# Hits are given with their value; 0 = inactive; - = no result shown. Only some compounds are listed: those with a hit (about 2.5% of all), similar ones and a draw of the others.
SMILES,B2AR ag,SENP1 inh,GRK2 inh,NadD inh,ABHD5-PLIN5 inh,GRK2 CP1,Aptamer quench SP,others
Cc1nc(-c2nc(CC(=O)NNC(=O)c3ccc(Cl)cc3)cs2)cs1,0,0,47.0,0,0,0,0,
COc1ccc(S(=O)(=O)Nc2cccc3c2O[C@H](CN(C)CC2CCCCC2)[C@@H](C)CN([C@H](C)CO)C3=O)cc1,0,0,0,0,0,-,-,
CC(C)(C)NC(=O)CN1C(=O)c2cccc3cccc1c23,-,0,-,0,0,-,-,
CCOc1ccc(NC(=O)C2CCCN2S(=O)(=O)c2ccc3c(c2)C(C)(C)C(=O)N3C)cc1 (centres undefined),0,0,48.0,0,0,0,0,
CCSc1ccc([C@@H]2[C@H]3C(=O)N(C)C(=O)[C@H]3[C@]3(C(=O)OC)CCCCN23)cc1OC,0,0,0,0,0,-,-,
COc1cccc(OC)c1C(=O)NCCNc1nc2cc(C)cc(C)c2cc1C#N,-,0,-,-,0,-,-,
Cc1csc(=O)n1CC(=O)OCC(=O)c1c(N)n(CC(C)C)c(=O)n(C)c1=O,0,0,0,0,0,-,-,
CCCCNC(=O)CNC(=O)c1nn(-c2ccc(OC)cc2OC)c(=O)c2ccccc12,0,0,0,0,0,0,0,
COc1ccc(NC(=O)Nc2sc(=S)n(C)c2C)cc1,0,0,98.0,0,0,0,0,
Cc1ccccc1N1C(=O)C2C3C=CC(C2C1=O)N(C)C3=O (centres undefined),0,0,0,0,0,-,-,
COc1cc(NC(=O)COC(=O)CO/N=C(\C)c2ccc3c(c2)OCO3)cc(OC)c1,0,0,0,0,0,-,-,
CC(/C=C/C=C/c1ccccc1)=N/NC(=O)CNc1ccccc1C,0,0,55.0,0,0,-,-,
CCOC(=O)[C@@H](NC(=O)CC[C@H]1O[C@@H](n2cc(C)c(=O)[nH]c2=O)C[C@@H]1O)C(C)C,-,0,-,0,0,-,-,
COc1ccc(N(CC(=O)Nc2cccc(C)c2)S(=O)(=O)c2ccc(C)cc2)cc1OC,0,0,0,0,0,-,-,
CCOC(=O)Nc1sc(C)nc1-c1ccccc1,0,0,44,0,0,0,0,
CCCCN(C)C(=O)CNC(=O)c1nn(-c2ccc(OC)cc2OC)c(=O)c2ccccc12,0,0,0,0,0,0,0,
Cc1cc(/C=N/N2CCN(C)CC2)c(C)n1-c1ccccc1F,0,0,50.0,0,0,0,0,
CC1CCCCC1NC(=O)CN1C(=O)NC(C)(c2cc(F)ccc2F)C1=O (centres undefined),0,0,0,0,0,-,-,
CC(C)c1cc(C(=O)NC2CCCc3c2cnn3-c2ccccc2F)no1 (centres undefined),0,0,69.0,0,0,0,0,
O=[N+]([O-])c1cc(Br)c(O)c(C=Nc2ccc(N3CCOCC3)cc2)c1,0,0,51.0,0,0,0,0,
CN(C(=O)c1ccc(NC(=O)Cc2ccc(NC(=O)C3CCCN(C(=O)C4CCC4)C3)cc2)cc1)C1CC1 (centres undefined),0,0,0,0,0,-,-,
CSc1ccc(Cl)c(C(=O)N2CCN(c3ncccn3)CC2)c1,0,0,43,0,0,-,-,GRK2 confirm 2=0;FAM quench SP=0
COc1cccc(CCc2nnc(CCC(=O)NC(C)Cc3cccs3)o2)c1 (centres undefined),0,0,0,0,0,-,-,
O=S(=O)(Nc1nc(-c2ccccc2)cs1)c1cc(Cl)ccc1Cl,0,0,0,0,0,-,-,
O=C(Oc1cc(=O)oc2ccccc12)c1ccccc1,0,0,100,0,0,0,0,
SMILES,B2AR ag,SENP1 inh,GRK2 inh,NadD inh,ABHD5-PLIN5 inh,GRK2 CP1,Aptamer quench SP,others
CCN(C(=O)CN1CCc2ccccc21)c1c(N)n(Cc2ccccc2)c(=O)[nH]c1=O,0,0,0,0,0,0,0,
Cc1cc(-c2nn3c(-c4ccccc4)nnc3s2)c2ccccc2n1,0,0,0,0,0,-,-,
COc1ccc(-c2nc(CNS(=O)(=O)c3ccc(OC)c(OC)c3)cs2)cc1,0,0,84.0,0,0,0,0,
Cc1cc(NC(=O)CSc2nc(-c3cccs3)cc(C(F)(F)F)n2)no1,0,0,45,0,0,0,0,
CC1(C(=O)N2CC3(CC(c4cccc(NC(=O)CC(c5ccccc5)c5ccccc5)c4)=NO3)C[C@@H]2C(N)=O)CC1 (some centres undefined),0,0,0,0,0,-,-,GRK2 confirm 2=0;FAM quench SP=0
Cc1[nH]oc(=O)c1N=Nc1ccc2[nH]c(=O)[nH]c2c1,0,0,0,0,0,-,-,
CCOC(=O)CN1C(=O)S/C(=C\c2ccc(-c3ccc(C(=O)O)c(Cl)c3)o2)C1=O,0,0,0,0,0,-,-,
CC(C)(C)c1cnnn1-c1ccc(C=O)cc1,0,0,0,0,0,-,-,
CC(=O)CCc1c(C)[nH]c2ccc(NC(C)=O)cc2c1=O,0,0,0,0,0,-,-,
CC(C)C(=O)c1c(C(C)C)nn2ccccc12,0,0,0,0,0,0,0,
CCOc1cccc(=O)c2c(C)n(Cc3ccccc3)c(C)c12,0,0,0,0,0,-,-,
CCOC(=O)N1CCN(Cc2c(F)cccc2Cl)CC1,0,0,0,0,0,-,-,
NC(=O)c1ccsc1NC(=O)COC(=O)c1cccnc1Cl,0,0,0,0,0,-,-,
CCc1ccc(S(=O)(=O)/N=C2\C=CC(=O)c3ccccc32)cc1,-,-,0,-,-,-,-,
O=C(Cc1ccccc1)c1ccc(N2CCOCC2)cc1,0,0,-,0,0,-,-,
COc1ccc2c(c1)C(=NNC(=O)c1ccccn1)c1cc(OC)ccc1-2,43,0,0,0,0,-,-,
COc1ccccc1-c1cc(C(F)(F)F)c(C#N)c(=O)[nH]1,0,0,0,0,0,-,-,
Cn1c(-c2ccc3nc(N)sc3c2)nc2cc(N)ccc21,0,0,52.0,0,0,0,0,
CC1CCCCC1NC(=O)CN1C(=O)NC(C)(c2cccc(Br)c2)C1=O (centres undefined),0,0,0,0,0,-,-,
O=C(CCNC(=O)c1ccc(Cl)cc1)Nc1ncccc1O,0,0,77,0,0,-,-,GRK2 confirm 2=0;FAM quench SP=0
Cc1nc(SCc2nc3ccc(Cl)cc3[nH]2)c2oc3ccccc3c2n1,0,0,0,0,0,-,-,
CCC(=O)c1c[nH]c(C(=O)N2CCN(c3ccccc3)CC2)c1,0,0,0,0,0,-,-,

# Screens as filed in PubChem.
